Test system: MS2 coat protein
Assay: apparent Kd, MS2 coat protein; higher = weaker binding; RNA-MaP array
Outline: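 The designed RNAs, transcribed from sequenced DNA templates on an Illumina sequencing chip, were incubated with fluorescently labeled MS2 coat protein at room temperature. Protein ranged from 1.5 nM to 3 μM, with 0.8–1.5 h incubation at the lowest and 10–20 min at the highest concentrations, in Tris-HCl pH 7.5 buffer with KCl, MgCl2, BSA, DTT, tRNA and Tween20, with or without input ligand. The median of per-cluster binding-curve fits gives the apparent Kd, and designs measured on fewer than 10 clusters were excluded.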

[1] = designed as: OFF switch for flavin mononucleotide, no ligand
[2] = ligand present: flavin mononucleotide, designed as: OFF switch for flavin mononucleotide
[3] = designed as: ON switch for flavin mononucleotide, no ligand
[4] = ligand present: flavin mononucleotide, designed as: ON switch for flavin mononucleotide

Sequence | apparent Kd [1] [nM] | apparent Kd [2] [nM] | apparent Kd [3] [nM] | apparent Kd [4] [nM] | other results
AAAAUAGCAGGAUAUACAUGAGGAUCACCCAUGUCAAGACAGCACGGUGCAAGGUAGGGUAGAAGGGCUAAUUG | 22.8 | 30.1 | – | – | –
AAACAGAGCAGAGGAUAUAUGAUAUGCCGAACAUGAGGAUCACCCAUGUCUUCGCGUAGCGCCCCAUAGAAGGCUGAUAGCAAC | – | – | 16.6 | 14 | –
AAACAUGCGUGAGAGGAUAUGUCAUUAAUAACAUGAGGAUCACCCAUGUUCGAUGAUUGAAAUAAACAGAAGGCUCCGGUCUGUAA | – | – | 27 | 18.7 | –
AAAGCAGUAGGAUAUACAGUCAUCCGACAGAUAGCGUAAAGACAUGAGGAUCACCCAUGUAGAAGGACUGUAAA | 6.35 | 6.28 | – | – | –
AACAUGAGGAUCACCCAUGUACACUCAAUUCGGUAUCGCUGCAAGGAUAUUCGCGUUGGAUACAUGAAGAAGGUGCCCGUACCG | – | – | 92 | 12.5 | –
AACUAAAACGAUAGUCGACAUGAGGAUCACCCAUGUACAAAACAGGAUAUAAGAUUACCGGUGUGUAAGAAGGGUUUGCUAUCA | – | – | 15.2 | 12.6 | –
AAGCGUUCAGGAUAUACAUGAGGAUCACCCAUGUAAUGGAUGCUGCAUUACCGGGCGAGUAGAAGGGAAACGUC | 6.09 | 6.24 | – | – | –
AAGCUUCAACUUCAUUCACAUGAGGAUCACCCAUGUGAUCCGAGAAGGUUUCACUAGAAUUCUGAAAAGGAUAUCGAUCACAAU | 16.2 | 19.7 | – | – | –
AAUAGAGCACUAGGAUAUGUUUCGUGUGCAGGUGGACAUGAGGAUCACCCAUGUAUAUGUUCAAGACAGAAGGAGACAGAUGAA | 59.2 | 38.4 | – | – | –
AAUAUAAACGUCAGGAUAUUCACGAUAAACAAAUAGAAGAAGGGACAUGAGGAUCACCCAUGUAAACAUGAGUA | 11.6 | 18.3 | – | – | –
AAUGAAAAGCAGAAGGCCUUAGCAAGUCGUAGAGGAGGAUAUGCGUACGCGGGUUGGCCAACAUGAGGAUCACCCAUGUCACCA | 22.4 | 26.3 | – | – | –
AAUGGAGUCGAGAAGGCAGCGACCCACUAAACCUGAGGAUAUCGUCUCCGAAAAUGGGUGGGUGUACAUGAGGAUCACCCAUGU | 95.2 | 122 | – | – | –
ACAACAAAACAGAAGGCCUUAAAUUACAUGAGGAUCACCCAUGUUACACUAUACAAACAGAACAAGGAGGAUAUGUAAGACUGA | – | – | 19.9 | 8.65 | –
ACAAGCCGAGGAUAUACAAGAAAGGCAAGACUGAUAAGAUAACAUGAGGAUCACCCAUGUAGAAGGCGGAAUAC | 10.4 | 14.1 | – | – | –
ACAUGAGGAUCACCCAUGUUUUAUUCGAACUGGAAAUGACGUCAGGAUAUCACAAAUAGCAGCAAUGAGAAGGGACUAUAUAUG | – | – | 11.6 | 8.79 | –
ACCAUCACAUGAGGAUCACCCAUGUAAAUAACUACAUAGACGGAGGAUAUCACAAUAACAGCGAAAGAGAAGGCCGGUGUAAAA | – | – | 11.5 | 8.1 | –
ACCAUGUAAGGAUAUCACAAGUUGAGUAGUUCGUUUGGGUGUGAGAAGGUACAUGAGGAUCACCCAUGUUCUGG | 154 | 237 | – | – | –
ACCAUGUGACAGGAUAUGUUUCUCUCAAUAAACACAGAAGGGUCUACAUGAGGAUCACCCAUGUGUAUUCUACC | 72.6 | 64.3 | – | – | –
ACCCAACAUGAGGAUCACCCAUGUGCAUGCCUCGGAGGAUAUGACCUCAUUCAUCUUUGAUCAGAAGGCCGAUCGC | – | – | 113 | 26 | –
ACCCUGUGAGGAUAUUAUUAGCUCGGCCAUAAUAAGGAUAGUAAGAAGGCACAUGAGGAUCACCCAUGUAUCCU | 21.8 | 19.2 | – | – | –
ACGAAUGGUUCAACAUGAGGAUCACCCAUGUGAUCUUCCAUUCAGGAUAUGUGUAGUAGAUCUCAACAGAAGGGAAUAAAAUAG | 35.8 | 38.7 | – | – | –
ACUCCCGCAGAAGGAUAUCCUGACUGAACGAUCGACAUGAGGAUCACCCAUGUGUCUCCGUCGAGGGAGAAGGUCUGCUGUGAC | – | – | 18.7 | 7.98 | –
AGAGAGUCAGGAUAUAAAUAUAAAGAGAUAAAGCAAACAAUUUAGAAGGGACAUGAGGAUCACCCAUGUGAUAA | 13.6 | 12.7 | – | – | –
AGCCGUUGGGAUAGACAUGAGGAUCACCCAUGUAAAAGCGAAGAGGAUAUCAGAAUUAAGACAACAGAGAAGGCAUAAAUACAA | – | – | 38.1 | 28.3 | –
AGCGACAUGAGGAUCACCCAUGUACAUUCCCGAGGACCGGUACGGCCGCCACUCGAUGGAAGUGGUAGCAGCUUGGAUGGGCCUA | – | – | – | – | apparent Kd (designed as: ON switch for tryptophan, no ligand): 15.7 nM; apparent Kd (ligand present: tryptophan, designed as: ON switch for tryptophan): 26.7 nM
AGCUGGGCUGAGAAGGCGUAUCGCUGUUAAGUGACAUGAGGAUCACCCAUGUAAUUACGAGGCUACGAGGAUAUCAACUAUGGA | – | – | 35.1 | 15.5 | –

Source: the EternaBench riboswitch data
